{"source": "ChEMBL document CHEMBL1944524", "about": "“Synthesis and structure-activity relationship of 5-pyridazin-3-one phenoxypiperidines as potent, selective histamine H(3) receptor inverse agonists” (Bioorg Med Chem Lett, 2012)", "key": {"Histamine H3 receptor [1]": {"target": "Histamine H3 receptor (Rattus norvegicus, UniProt Q9QYN8)", "sequence (Q9QYN8 whole entry)": "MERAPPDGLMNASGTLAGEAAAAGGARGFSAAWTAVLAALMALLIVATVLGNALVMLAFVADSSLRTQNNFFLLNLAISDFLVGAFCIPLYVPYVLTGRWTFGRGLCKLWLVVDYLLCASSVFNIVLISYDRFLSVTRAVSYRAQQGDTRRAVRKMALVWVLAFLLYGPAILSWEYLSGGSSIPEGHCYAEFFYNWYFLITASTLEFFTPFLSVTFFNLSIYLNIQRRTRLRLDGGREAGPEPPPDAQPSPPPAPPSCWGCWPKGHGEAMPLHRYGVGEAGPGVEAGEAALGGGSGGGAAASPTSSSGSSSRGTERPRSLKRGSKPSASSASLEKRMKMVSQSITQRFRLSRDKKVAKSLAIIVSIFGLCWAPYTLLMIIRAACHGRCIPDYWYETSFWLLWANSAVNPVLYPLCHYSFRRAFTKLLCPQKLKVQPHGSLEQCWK", "experiment": "Displacement of [3H]N-alpha-methylhistamine from rat histamine H3 receptor expressed in CHO cells", "type": "cell-based"}, "Histamine H3 receptor [2]": {"target": "Histamine H3 receptor (Homo sapiens, UniProt Q9Y5N1)", "sequence (Q9Y5N1 whole entry)": "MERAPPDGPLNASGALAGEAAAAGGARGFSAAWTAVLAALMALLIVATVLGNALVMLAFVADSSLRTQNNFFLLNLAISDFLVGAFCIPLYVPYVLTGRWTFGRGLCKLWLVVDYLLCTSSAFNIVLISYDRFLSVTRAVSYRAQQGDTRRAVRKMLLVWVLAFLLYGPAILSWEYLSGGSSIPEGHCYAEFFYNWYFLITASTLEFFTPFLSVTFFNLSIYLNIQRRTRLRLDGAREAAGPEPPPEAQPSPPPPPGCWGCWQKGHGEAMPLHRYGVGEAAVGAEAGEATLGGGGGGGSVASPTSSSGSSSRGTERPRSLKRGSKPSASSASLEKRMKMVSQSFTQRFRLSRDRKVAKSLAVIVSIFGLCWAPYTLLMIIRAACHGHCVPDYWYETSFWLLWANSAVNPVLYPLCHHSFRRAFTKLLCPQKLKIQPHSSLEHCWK", "experiment": "Displacement of [3H]N-alpha-methylhistamine from human histamine H3 receptor expressed in CHO cells", "type": "cell-based"}, "[3]": {"experiment": "Volume of distribution in rat at 1 mg/kg, iv", "type": "ADME, organism-based", "set-up": "dose 1 mg/kg, route intravenous", "details": "in vivo", "procedure,_shortened": "(§1)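 Rat PK study, dosed 1 mg/kg iv plus 10 or 5 mg/kg po. iv vehicle 3% DMSO, 30% solutol, 67% phosphate buffered saline; oral vehicle 50% Tween 80, 40% propylene carbonate, 10% propylene glycol.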"}, "[4]": {"experiment": "Cmax in rat at 10 mg/kg, po", "type": "ADME, organism-based", "set-up": "dose 10 mg/kg, route oral", "details": "in vivo", "procedure,_shortened": "as §1"}, "[5]": {"experiment": "Tmax in rat at 10 mg/kg, po", "type": "ADME, organism-based", "set-up": "dose 10 mg/kg, route oral", "details": "in vivo", "procedure,_shortened": "as §1"}, "[6]": {"experiment": "AUC in rat at 10 mg/kg, po", "type": "ADME, organism-based", "set-up": "dose 10 mg/kg, route oral", "details": "plasma", "procedure,_shortened": "as §1"}, "[7]": {"experiment": "Ratio of drug level in brain to plasma in rat at 10 mg/kg, ip after 6 hrs", "type": "ADME, organism-based", "set-up": "dose 10 mg/kg, route intraperitoneal", "details": "read-out: BPR", "procedure,_shortened": "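Brain and plasma levels measured in rat 6 h after a 10 mg/kg ip dose; value is brain/plasma ratio.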"}, "[8]": {"experiment": "Half life in rat at 1 mg/kg, iv", "type": "ADME, organism-based", "set-up": "dose 1 mg/kg, route intravenous", "details": "in vivo", "procedure,_shortened": "as §1"}, "[9]": {"experiment": "Clearance in rat at 1 mg/kg, iv", "type": "ADME, organism-based", "set-up": "dose 1 mg/kg, route intravenous", "details": "in vivo", "procedure,_shortened": "as §1"}, "[10]": {"experiment": "Cmax in rat at 5 mg/kg, po", "type": "ADME, organism-based", "set-up": "dose 5 mg/kg, route oral", "details": "in vivo", "procedure,_shortened": "as §1"}, "[11]": {"experiment": "Tmax in rat at 5 mg/kg, po", "type": "ADME, organism-based", "set-up": "dose 5 mg/kg, route oral", "details": "in vivo", "procedure,_shortened": "as §1"}, "[12]": {"experiment": "Oral bioavailability in rat at 5 mg/kg", "type": "ADME, organism-based", "details": "in vivo", "procedure,_shortened": "as §1"}, "[13]": {"experiment": "AUC in rat at 5 mg/kg, po", "type": "ADME, organism-based", "set-up": "dose 5 mg/kg, route oral", "details": "plasma", "procedure,_shortened": "as §1"}, "[14]": {"target": "Voltage-gated inwardly rectifying potassium channel KCNH2 (Homo sapiens, UniProt Q12809)", "sequence (Q12809 whole entry)": "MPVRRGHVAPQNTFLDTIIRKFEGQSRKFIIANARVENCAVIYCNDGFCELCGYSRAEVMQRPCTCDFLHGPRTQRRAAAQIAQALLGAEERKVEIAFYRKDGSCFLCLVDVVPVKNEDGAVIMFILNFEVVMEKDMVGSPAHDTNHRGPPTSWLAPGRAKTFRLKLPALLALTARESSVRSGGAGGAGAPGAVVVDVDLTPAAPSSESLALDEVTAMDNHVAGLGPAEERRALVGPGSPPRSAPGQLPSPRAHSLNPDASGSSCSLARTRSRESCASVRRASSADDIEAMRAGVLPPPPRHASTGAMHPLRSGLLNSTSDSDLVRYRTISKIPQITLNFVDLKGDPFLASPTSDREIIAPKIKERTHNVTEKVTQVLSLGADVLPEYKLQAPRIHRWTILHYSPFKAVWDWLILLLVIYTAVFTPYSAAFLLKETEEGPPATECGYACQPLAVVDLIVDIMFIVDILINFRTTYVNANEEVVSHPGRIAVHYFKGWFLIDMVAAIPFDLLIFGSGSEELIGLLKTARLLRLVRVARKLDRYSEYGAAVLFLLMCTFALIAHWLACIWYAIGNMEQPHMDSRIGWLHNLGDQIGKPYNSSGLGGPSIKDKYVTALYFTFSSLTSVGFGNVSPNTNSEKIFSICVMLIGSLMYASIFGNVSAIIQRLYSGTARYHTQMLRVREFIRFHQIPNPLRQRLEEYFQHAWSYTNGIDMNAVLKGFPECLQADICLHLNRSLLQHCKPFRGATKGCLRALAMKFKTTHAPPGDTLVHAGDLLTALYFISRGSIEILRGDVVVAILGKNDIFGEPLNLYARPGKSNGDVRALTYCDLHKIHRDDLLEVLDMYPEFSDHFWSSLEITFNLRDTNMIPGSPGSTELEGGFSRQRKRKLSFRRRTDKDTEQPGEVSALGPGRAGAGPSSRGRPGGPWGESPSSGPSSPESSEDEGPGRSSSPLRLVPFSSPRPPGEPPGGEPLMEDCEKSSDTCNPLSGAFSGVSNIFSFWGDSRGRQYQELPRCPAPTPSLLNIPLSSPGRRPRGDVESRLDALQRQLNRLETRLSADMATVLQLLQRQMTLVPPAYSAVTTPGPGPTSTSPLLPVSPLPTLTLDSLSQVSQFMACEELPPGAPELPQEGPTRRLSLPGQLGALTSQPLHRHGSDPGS", "experiment": "Inhibition of human ERG by patch clamp assay"}, "[15]": {"experiment": "Inhibition of cytochrome P450", "type": "ADME", "procedure,_shortened": "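CYP inhibition assessed against 5 CYP isoforms; IC50 determined.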"}, "[16]": {"experiment": "Oral bioavailability in rat", "type": "ADME, organism-based", "details": "in vivo", "procedure,_shortened": "as §1"}, "[17]": {"experiment": "Half life in human liver microsomes", "type": "ADME, Microsome", "procedure,_shortened": "(§2)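 Stability in liver microsomes from rat, dog or human; half-life (min) determined.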"}, "[18]": {"experiment": "Half life in rat liver microsomes", "type": "ADME, Microsome", "procedure,_shortened": "as §2"}, "[19]": {"experiment": "Half life in dog liver microsomes", "type": "ADME, Canis lupus familiaris, Microsome", "procedure,_shortened": "as §2"}, "[20]": {"experiment": "Cmax in po dosed rat", "type": "ADME, organism-based", "set-up": "route oral", "details": "in vivo"}, "[21]": {"experiment": "AUC in po dosed rat", "type": "ADME, organism-based", "details": "plasma"}, "Rattus norvegicus [22]": {"test_system": "Rattus norvegicus", "experiment": "Cmax in po dosed rat assessed as 5-[4-(1-cyclobutyl-piperidin-4-yloxy)-phenyl]-6-methyl-2H-pyridazin-3-one level", "type": "ADME, organism-based", "set-up": "route oral", "details": "in vivo"}, "Rattus norvegicus [23]": {"test_system": "Rattus norvegicus", "experiment": "AUC in po dosed rat assessed as 5-[4-(1-cyclobutyl-piperidin-4-yloxy)-phenyl]-6-methyl-2H-pyridazin-3-one level", "type": "ADME, organism-based, Plasma", "details": "in vivo"}}}
{"smiles": "O=c1cc(-c2ccc(OC3CCN(C4CCC4)CC3)nc2)cn[nH]1", "values": [{"measurement": "Ki", "setting": "Histamine H3 receptor [1]", "result": 20, "unit": "nM"}, {"measurement": "Ki", "setting": "Histamine H3 receptor [2]", "result": 14, "unit": "nM"}]}
{"smiles": "C[C@@H]1CCCN1CCCOc1ccc(-c2cn[nH]c(=O)c2)cc1", "values": [{"measurement": "Vd", "setting": "[3]", "result": 0.8, "unit": "L/kg"}, {"measurement": "Cmax", "setting": "[4]", "result": 446, "unit": "ng/mL"}, {"measurement": "Tmax", "setting": "[5]", "result": 2, "unit": "h"}, {"measurement": "AUC", "setting": "[6]", "result": 4210, "unit": "ng·h/mL"}, {"measurement": "Kp at 6 h", "setting": "[7]", "result": 1.8}, {"measurement": "Ki", "setting": "Histamine H3 receptor [1]", "result": 8.5, "unit": "nM"}, {"measurement": "Ki", "setting": "Histamine H3 receptor [2]", "result": 2.8, "unit": "nM"}]}
{"smiles": "Cc1cccc(-n2nc(C)c(-c3ccc(OC4CCN(C5CCC5)CC4)cc3)cc2=O)n1", "values": [{"measurement": "half-life", "setting": "[8]", "result": 1.1, "unit": "h"}, {"measurement": "Vd", "setting": "[3]", "result": 1.7, "unit": "L/kg"}, {"measurement": "clearance", "setting": "[9]", "result": 16, "unit": "mL/min/kg"}, {"measurement": "Kp at 6 h", "setting": "[7]", "result": 1.6}, {"measurement": "Ki", "setting": "Histamine H3 receptor [1]", "result": 10, "unit": "nM"}, {"measurement": "Cmax", "setting": "[10]", "result": 332, "unit": "ng/mL"}, {"measurement": "Tmax", "setting": "[11]", "result": 2, "unit": "h"}, {"measurement": "bioavailability", "setting": "[12]", "result": 20, "unit": "%"}, {"measurement": "AUC", "setting": "[13]", "result": 1270, "unit": "ng·h/mL"}, {"measurement": "Ki", "setting": "Histamine H3 receptor [2]", "result": 4, "unit": "nM"}, {"measurement": "IC50", "setting": "[14]", "result": "> 30000", "unit": "nM"}, {"measurement": "IC50", "setting": "[15]", "result": "> 30000", "unit": "nM"}]}
{"smiles": "Cc1nn(C)c(=O)cc1-c1ccc(OC2CCN(C3CCC3)CC2)cc1", "values": [{"measurement": "Ki", "setting": "Histamine H3 receptor [1]", "result": 8, "unit": "nM"}, {"measurement": "bioavailability", "setting": "[16]", "result": 19, "unit": "%"}, {"measurement": "Ki", "setting": "Histamine H3 receptor [2]", "result": 4, "unit": "nM"}, {"measurement": "half-life", "setting": "[17]", "result": "> 0.667", "unit": "h"}, {"measurement": "half-life", "setting": "[18]", "result": "> 0.667", "unit": "h"}, {"measurement": "half-life", "setting": "[19]", "result": "> 0.667", "unit": "h"}, {"measurement": "IC50", "setting": "[15]", "result": "> 30000", "unit": "nM"}, {"measurement": "Cmax", "setting": "[20]", "result": 107, "unit": "ng/mL"}, {"measurement": "AUC", "setting": "[21]", "result": 337, "unit": "ng·h/mL"}, {"measurement": "Cmax", "setting": "Rattus norvegicus [22]", "result": 68, "unit": "ng/mL"}, {"measurement": "AUC", "setting": "Rattus norvegicus [23]", "result": 320, "unit": "ng·h/mL"}]}
{"smiles": "Cc1nn(-c2ccsc2)c(=O)cc1-c1ccc(OC2CCN(C3CCC3)CC2)cc1", "values": [{"measurement": "Ki", "setting": "Histamine H3 receptor [1]", "result": 8, "unit": "nM"}, {"measurement": "Ki", "setting": "Histamine H3 receptor [2]", "result": 3, "unit": "nM"}]}
